Measurements taken from ChEMBL document CHEMBL4014325.
Calls of active or inactive are those of the source. The rule behind the calls is not given here.

What was measured:
[1] = Stability of compound in DMSO; format: physicochemical
[2] = Metabolic stability in rat liver microsomes assessed as compound remaining in presence of NADPH at 10 uM after 180 mins by LC/MS analysis; format: ADME, microsome; conditions: read-out: Stability
How it was run: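 10 μM compound shaken at 37 °C with rat liver microsomes (1 mg protein/mL) in 100 mM potassium phosphate buffer with 1 mM NADPH, sampled at 2–180 min. Quenched on ice with ice-cold ethyl acetate, centrifuged, supernatant dried and redissolved. Parent compound quantified by C₁₈ reverse-phase LC/MS (5–95% acetonitrile gradient); mean ± SEM, n=3.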

[3] = biological target: T1, Anoctamin-1 (Homo sapiens) (UniProt Q5XXA6); conditions: 1 uM
T1 sequence (whole entry): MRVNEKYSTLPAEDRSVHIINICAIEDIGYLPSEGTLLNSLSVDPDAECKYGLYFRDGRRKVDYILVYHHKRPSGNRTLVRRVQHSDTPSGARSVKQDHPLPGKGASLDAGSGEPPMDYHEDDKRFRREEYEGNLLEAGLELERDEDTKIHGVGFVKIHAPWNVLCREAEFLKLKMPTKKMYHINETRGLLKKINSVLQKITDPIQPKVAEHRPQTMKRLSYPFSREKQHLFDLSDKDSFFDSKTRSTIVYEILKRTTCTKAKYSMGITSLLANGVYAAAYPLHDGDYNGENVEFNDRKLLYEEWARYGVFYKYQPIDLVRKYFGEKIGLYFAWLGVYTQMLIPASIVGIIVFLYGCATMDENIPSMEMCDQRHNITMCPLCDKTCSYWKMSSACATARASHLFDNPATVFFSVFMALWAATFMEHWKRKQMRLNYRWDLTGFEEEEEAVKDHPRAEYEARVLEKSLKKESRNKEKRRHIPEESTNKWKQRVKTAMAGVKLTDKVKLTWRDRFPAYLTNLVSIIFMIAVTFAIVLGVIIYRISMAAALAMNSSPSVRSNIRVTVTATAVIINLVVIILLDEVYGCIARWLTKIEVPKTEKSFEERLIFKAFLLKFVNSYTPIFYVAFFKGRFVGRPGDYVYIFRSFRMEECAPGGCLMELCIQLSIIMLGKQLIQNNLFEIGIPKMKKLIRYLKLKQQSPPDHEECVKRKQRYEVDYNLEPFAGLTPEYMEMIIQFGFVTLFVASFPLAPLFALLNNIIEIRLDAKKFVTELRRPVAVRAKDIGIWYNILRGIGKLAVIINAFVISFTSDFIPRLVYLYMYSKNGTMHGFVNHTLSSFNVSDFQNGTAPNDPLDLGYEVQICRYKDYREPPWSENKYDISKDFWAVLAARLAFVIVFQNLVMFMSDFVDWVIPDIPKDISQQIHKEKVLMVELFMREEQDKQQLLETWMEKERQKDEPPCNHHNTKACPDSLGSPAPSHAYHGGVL

[4] = Stability of compound in aqueous solution at 100 uM after 1 day by ESI-LCMS analysis; format: physicochemical; conditions: read-out: Stability
How it was run: (§1)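 Duplicate samples of 100 μM compound in H₂O (20% DMSO) with 100 μM 5-chloro-3-phenyl-2,1-benzisoxazole as internal standard. Kept at 25 °C for 3 days and analysed daily by ESI-LCMS for the parent compound and the oxalamic acid degradation product.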

[5] = Cytotoxicity against human HT-29 cells assessed as cell survival at 5 uM after 8 hrs by alamar blue assay relative to control; format: cell-based; conditions: read-out: Survival
How it was run: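 Cells cultured overnight, then exposed to compound at 5 μM for 8 h. Viability read by Alamar Blue per kit instructions. Table reports n=3.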

[6] = Kinetic aqueous solubility of compound in PBS by titration method; format: physicochemical; conditions: buffer
How it was run: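 Increasing quantities of a 30 mM DMSO stock added to 2 mL aliquots of PBS. Kinetic solubility taken from the titration point.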

[7] = biological target: T1, Anoctamin-1 (Homo sapiens); conditions: 250 nM
[8] = biological target: Cystic fibrosis transmembrane conductance regulator (Homo sapiens) (UniProt P13569); experiment: Inhibition of human wild type CFTR expressed in FRT cells co-expressing halide sensitive YFP-H148Q assessed as reduction in forskolin induced cAMP activated chloride conductance by measuring decrease in iodide influx after 15 mins by fluorescence assay; format: cell-based
How it was run: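 FRT cells co-expressing YFP and wild-type CFTR, washed with PBS. Incubated 15 min with compound in PBS containing 20 μM forskolin. Plate reader baseline 2 s, then 12 s after rapid addition of I⁻-containing solution; initial I⁻ influx rate computed.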

[9] = Stability of compound in aqueous solution at 100 uM after 2 days by ESI-LCMS analysis; format: physicochemical; conditions: read-out: Stability; how it was run: as §1
[10] = biological target: T1, Anoctamin-1 (Homo sapiens); conditions: 1 uM; remark: listed apart in the source
[11] = biological target: T1, Anoctamin-1 (Homo sapiens); conditions: 250 nM; remark: listed apart in the source
[12] = biological target: T1, Anoctamin-1 (Homo sapiens); conditions: 1 uM; remark: listed apart in the source
[13] = biological target: T2, Anoctamin-1 (Mus musculus) (UniProt Q8BHY3); experiment: Inhibition of TMEM16A in CD1 mouse ileum assessed as reduction in intestinal smooth muscle contraction
T2 sequence (whole entry): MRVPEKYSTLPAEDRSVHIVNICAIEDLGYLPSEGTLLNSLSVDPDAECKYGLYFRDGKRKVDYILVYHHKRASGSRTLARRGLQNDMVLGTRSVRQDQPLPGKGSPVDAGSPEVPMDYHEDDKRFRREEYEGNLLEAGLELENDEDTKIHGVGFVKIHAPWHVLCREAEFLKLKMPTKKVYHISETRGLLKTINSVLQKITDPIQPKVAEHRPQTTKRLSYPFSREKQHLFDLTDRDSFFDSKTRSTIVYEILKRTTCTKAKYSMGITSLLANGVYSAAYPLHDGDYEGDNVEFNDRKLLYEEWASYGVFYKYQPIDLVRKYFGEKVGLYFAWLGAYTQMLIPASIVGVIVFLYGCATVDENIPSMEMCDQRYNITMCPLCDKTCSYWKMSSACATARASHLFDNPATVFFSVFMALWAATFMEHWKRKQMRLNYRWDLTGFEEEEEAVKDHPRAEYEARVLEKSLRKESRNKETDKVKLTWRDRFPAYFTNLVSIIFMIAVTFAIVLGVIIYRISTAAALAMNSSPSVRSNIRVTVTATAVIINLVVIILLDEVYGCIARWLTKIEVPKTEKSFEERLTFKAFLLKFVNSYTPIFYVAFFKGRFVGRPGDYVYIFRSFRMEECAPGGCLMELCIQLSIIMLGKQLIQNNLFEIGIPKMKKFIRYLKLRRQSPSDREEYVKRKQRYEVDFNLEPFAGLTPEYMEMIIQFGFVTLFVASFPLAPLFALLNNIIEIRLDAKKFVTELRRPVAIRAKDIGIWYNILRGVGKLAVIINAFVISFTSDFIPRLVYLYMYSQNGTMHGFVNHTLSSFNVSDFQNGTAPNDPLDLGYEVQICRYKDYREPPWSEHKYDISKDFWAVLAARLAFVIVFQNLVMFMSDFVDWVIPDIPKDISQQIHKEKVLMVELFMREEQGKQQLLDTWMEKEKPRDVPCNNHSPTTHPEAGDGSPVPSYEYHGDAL
How it was run: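 Ileal segments of ~2 cm from adult CD1 mice killed by avertin overdose (200 mg/kg), ends tied, mounted on a force transducer. […] Stabilised 60 min at 0.5 g resting tension with changes every 15 min. Compound added to the bath; spontaneous isometric contractions recorded; three separate experiments.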

Chain of Cystic fibrosis transmembrane conductance regulator (Homo sapiens) (P13569 whole entry, looked up): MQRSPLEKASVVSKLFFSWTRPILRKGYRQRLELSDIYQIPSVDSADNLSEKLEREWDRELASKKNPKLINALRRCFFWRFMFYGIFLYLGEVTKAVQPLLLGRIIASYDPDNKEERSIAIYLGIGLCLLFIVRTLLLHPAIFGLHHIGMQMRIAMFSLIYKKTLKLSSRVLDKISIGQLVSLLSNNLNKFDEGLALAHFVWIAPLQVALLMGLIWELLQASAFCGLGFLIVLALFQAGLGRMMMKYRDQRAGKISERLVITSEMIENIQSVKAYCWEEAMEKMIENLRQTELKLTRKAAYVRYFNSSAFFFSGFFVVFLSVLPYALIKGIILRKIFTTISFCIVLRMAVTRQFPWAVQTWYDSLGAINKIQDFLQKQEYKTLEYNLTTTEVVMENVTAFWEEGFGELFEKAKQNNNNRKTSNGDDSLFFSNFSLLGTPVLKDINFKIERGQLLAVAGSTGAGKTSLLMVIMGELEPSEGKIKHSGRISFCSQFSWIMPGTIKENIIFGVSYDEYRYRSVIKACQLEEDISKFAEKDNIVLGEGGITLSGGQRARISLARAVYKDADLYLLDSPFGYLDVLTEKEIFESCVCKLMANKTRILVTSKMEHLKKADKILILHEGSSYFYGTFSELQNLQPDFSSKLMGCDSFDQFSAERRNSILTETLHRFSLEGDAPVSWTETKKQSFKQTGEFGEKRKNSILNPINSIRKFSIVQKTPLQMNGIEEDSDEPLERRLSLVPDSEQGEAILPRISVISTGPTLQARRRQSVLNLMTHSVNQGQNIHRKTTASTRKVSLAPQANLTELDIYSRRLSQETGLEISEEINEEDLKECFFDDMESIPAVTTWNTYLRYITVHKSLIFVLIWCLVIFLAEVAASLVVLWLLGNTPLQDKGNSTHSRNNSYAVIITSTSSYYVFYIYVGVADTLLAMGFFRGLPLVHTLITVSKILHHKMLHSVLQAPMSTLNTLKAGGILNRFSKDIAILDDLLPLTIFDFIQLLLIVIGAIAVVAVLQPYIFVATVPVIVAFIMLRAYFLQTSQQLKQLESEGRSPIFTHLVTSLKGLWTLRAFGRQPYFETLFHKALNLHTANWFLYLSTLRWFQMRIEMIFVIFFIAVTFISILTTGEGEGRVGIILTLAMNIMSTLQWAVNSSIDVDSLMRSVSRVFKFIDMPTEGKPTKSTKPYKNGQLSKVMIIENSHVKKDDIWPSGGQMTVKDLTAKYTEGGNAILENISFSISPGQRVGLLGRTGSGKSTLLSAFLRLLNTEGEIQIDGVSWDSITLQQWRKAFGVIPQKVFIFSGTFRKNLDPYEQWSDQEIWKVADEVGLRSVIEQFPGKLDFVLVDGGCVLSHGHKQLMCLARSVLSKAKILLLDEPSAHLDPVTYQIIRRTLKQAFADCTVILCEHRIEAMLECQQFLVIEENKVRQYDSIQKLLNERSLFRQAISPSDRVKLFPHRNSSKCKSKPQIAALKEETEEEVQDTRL

Cc1ccccc1NC(=O)c1c(NC(=O)C(F)(F)Br)sc2c1CCCCC2
Stability [1]: > 6 months | remaining at 3 h, 10 µM [2]: 30% | inhibition [3]: Active | remaining at 24 h, 100 µM [4]: 72% | viability at 8 h, 5 µM [5]: 97% | Kinetic_solubility [6]: 40 µg/mL | inhibition [7]: Active | inhibition [8]: inactive | remaining at 48 h, 100 µM [9]: 30% | inhibition [10]: Active | inhibition [11]: inactive | inhibition [12]: Active | inhibition [13]: Dose-dependent effect
